The results in this text go back to ChEMBL document CHEMBL4316660, “Isarubrolones Containing a Pyridooxazinium Unit from Streptomyces as Autophagy Activators” (J Nat Prod, 2019).

What all share (format): functional, cell-based
The test system of test [1] is HepG2. The experiment in a line: Induction of autophagy in human HepG2 cells assessed as increase in LC3B2/1 ratio up to 20 uM measured after 24 hrs by Western blot analysis. The method in brief: (§1)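 HepG2 cells exposed 24 h to test agent at final 1, 5, 10 or 20 μM. Lysis in RIPA buffer with protease inhibitor cocktail. Proteins resolved on 12% SDS-PAGE, blotted to nitrocellulose, and probed with antibodies to LC3B, P62, ATG5, ATG7, ATG4a and ATG4b. GAPDH served as loading control. Autophagosome formation was read as the LC3B II/I ratio.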
For orientation: A western blot detects proteins with antibodies after separation by electrophoresis.

Test [2] concerns HepG2. The experiment in a line: Induction of autophagy in human HepG2 cells assessed as decrease in P62 protein level measured after 24 hrs by Western blot analysis. The gist of the method:
as §1

Test [3] deals with HepG2. The test is described as follows: Induction of autophagy in human HepG2 cells assessed as decrease in ATG4a protein level up to 20 uM measured after 24 hrs by Western blot analysis. The gist of the method:
as §1

Test [4] concerns HepG2. The test is described as follows: Induction of autophagy in human HepG2 cells assessed as increase in ATG7 protein level up to 20 uM measured after 24 hrs by Western blot analysis. The gist of the method: as §1
The test system of test [5] is HepG2. The experiment in a line: Induction of autophagy in human HepG2 cells assessed as increase in ATG5 protein level up to 20 uM measured after 24 hrs by Western blot analysis. The method in brief: as §1
Test [6] concerns HepG2. The experiment in a line: Induction of autophagy in human HepG2 cells assessed as increase in ATG4b protein level up to 20 uM measured after 24 hrs by Western blot analysis. The method in brief: as §1
In a further test the test system is A549. The test is described as follows: Cytotoxicity against human A549 cells by MTT assay.
The test system of test [7] is HepG2. The test is described as follows: Cytotoxicity against human HepG2 cells by MTT assay. On the technique in general: Tetrazolium assays rely on reduction of a dye to a coloured formazan, in cell work by metabolically active cells.
For a further test, the system named is HCT-116. The experiment in a line: Cytotoxicity against human HCT116 cells by MTT assay.
The next test concerns NCI-H460. The test is described as follows: Cytotoxicity against human H460 cells by MTT assay.

Active and inactive are the calls of the source. The rule behind the calls is not given here.

As for `CC[C@@H](O)C(=O)C1=C2C=C(C)Oc3c4c(c(=O)cc(c32)C1=O)[C@]1(O)[C@H](O4)O[C@H](C)[C@@H](OC)[C@H]1O`, the result with HepG2 [1], in the test on HepG2 [3], in the test on HepG2 [4], in the test on HepG2 [5] and with HepG2 [6] was Active. Further, in the test on HepG2 [2], the Activity entry is “Dose-dependent effect”.
In the case of `CC[C@H]1O[C@@](C)(O)C[n+]2c(C)cc3c(c21)C(=O)c1cc(=O)c2c(c(O)c1-3)O[C@@H]1O[C@H](C)[C@@H](OC)[C@@H](O)[C@]21O`, the result in the test with HepG2 [1], in the test with HepG2 [3], in the test on HepG2 [4], in the test on HepG2 [5] and in the test on HepG2 [6] was Active. In addition, the Activity entry with HepG2 [2] was “Dose-dependent effect”. Also, the half-maximal inhibitory concentration (IC50) in the test with A549, with HepG2 [7], with HCT-116 and in the test with NCI-H460 was 190 to 530 µM in each case.
For `CC[C@@H](O)c1nc(C)cc2c1C(=O)c1cc(=O)c3c(c(O)c1-2)O[C@@H]1O[C@H](C)[C@@H](OC)[C@@H](O)[C@]31O`, the outcome with HepG2 [1], in the test with HepG2 [3], in the test on HepG2 [4], in the test with HepG2 [5] and with HepG2 [6] was Active. Besides, the Activity entry in the test with HepG2 [2] was “Dose-dependent effect”. Besides, the IC50 in the test with A549, in the test with HepG2 [7], in the test on HCT-116 and with NCI-H460 was 770 to 1800 µM throughout.
With `CC[C@H]1OC(=O)C[n+]2c(C)cc3c(c21)C(=O)c1cc(=O)c2c(c(O)c1-3)O[C@@H]1O[C@H](C)[C@@H](OC)[C@@H](O)[C@]21O`, the result in the test on HepG2 [1], with HepG2 [3], with HepG2 [4], with HepG2 [5] and in the test on HepG2 [6] was Active. In the test with HepG2 [2], the Activity result was “Dose-dependent effect”.
As to `CCCC(=O)C1=C2C=C(C)Oc3c4c(c(=O)cc(c32)C1=O)[C@]1(O)[C@H](O4)O[C@H](C)[C@@H](OC)[C@H]1O`, the result with HepG2 [1], with HepG2 [3], in the test on HepG2 [4], in the test on HepG2 [5] and in the test with HepG2 [6] was Active. The Activity result in the test with HepG2 [2] is “Dose-dependent effect”.

Broadly, the IC50 is the concentration that gives 50% inhibition. A low value points to higher potency.
